Data on four compounds can be found in ChEMBL document CHEMBL1649241, “Antimalarial activity of simalikalactone E, a new quassinoid from Quassia amara L. (Simaroubaceae)” (Antimicrob Agents Chemother, 2009).

Data set [1] deals with Plasmodium vinckei petteri. The experiment in a line: Antiplasmodial activity against Plasmodium vinckei petteri infected in po dosed CD mouse assessed as extended mean survival time at 10 mg/kg/day, po for 4 days. Format: functional. Summed up: (§1)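 Female CD mice were infected with 10^6 P. vinckei petteri-infected erythrocytes and dosed i.p. or p.o. on days 0–3, five per group. Survival was followed to day 21. Mean survival time is the area under the Kaplan–Meier survivor function. Where mice survived, an extended mean was obtained by exponential extension of the survivor function to zero. Comparisons used the log rank test.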

Data set [2] concerns Plasmodium vinckei petteri. The experiment in a line: Antiplasmodial activity against Plasmodium vinckei petteri infected in po dosed CD mouse assessed as extended mean survival time at 1 mg/kg/day, ip for 4 days. Format: functional. Summed up: as §1
Data set [3] concerns Plasmodium vinckei petteri. The experiment in a line: Antiplasmodial activity against Plasmodium vinckei petteri infected in po dosed CD mouse assessed as extended mean survival time at 0.5 mg/kg/day, ip for 4 days. Format: functional. Summed up:
as §1

The subject of another data set is MCF7. Briefly: Cytotoxicity against human MCF7 cells assessed as incorporation of [3H]hypoxanthine after 48 hrs. The format is cell-based. Conditions: mcf7, 48 h. Put shortly:
(§2)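 Vero, MCF7 and THP1 cells were grown under the P. falciparum culture conditions, except that 10% fetal calf serum replaced 5% human serum. Cells were incubated 48 h with serial drug dilutions. Growth was measured by [3H]hypoxanthine incorporation relative to untreated controls. IC50 is the mean ± SEM of ≥3 independent experiments.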

Data set [4] relates to Plasmodium falciparum. The experiment in a line: Antiplasmodial activity against Plasmodium falciparum W2 gametocytes assessed as suppression of parasitemia […] by Giemsa staining. The format is functional, organism-based. Summed up:
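W2 gametocytogenesis was induced on day 0 by a modified Ifediba–Vanderberg method, with N-acetylglucosamine added on day 10. Increasing compound dilutions were added on day 13. On day 15, Giemsa-stained thin smears were counted (≥10,000 erythrocytes each) to estimate gametocytemia against untreated and reference-drug controls. IC50 is the mean ± SEM of ≥3 independent experiments.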

For data set [5], the system named is Plasmodium vinckei petteri. Briefly: Antiplasmodial activity against Plasmodium vinckei petteri infected in CD mouse assessed as suppression of parasitemia at 1 mg/kg/day, po measured on day 5 post-infection by Giemsa staining. Conditions: 120 h. The format is functional. Put shortly: (§3)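 Four-day suppressive test in female CD mice (20 ± 2 g) infected with 10^6 P. vinckei petteri-infected erythrocytes on day 0. Groups of five were dosed i.p. (DMSO vehicle) or p.o. (carboxymethylcellulose vehicle) on days 0–3 at 0.5–20 mg/kg/day. Parasitemia was read from Giemsa-stained tail-blood smears (≥5,000 erythrocytes). % inhibition = (control − treated parasitemia)/control × 100.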

For data set [6], the system named is Plasmodium vinckei petteri. The experiment in a line: Antiplasmodial activity against Plasmodium vinckei petteri infected in po dosed CD mouse assessed as mean survival time at 1 mg/kg/day, po for 4 days measured upto day 21 post-infection. Format: functional. Summed up:
as §1

In the next data set the test system is Vero. The experiment in a line: Cytotoxicity against african green monkey Vero cells assessed as incorporation of [3H]hypoxanthine after 48 hrs. Conditions: chlorocebus sabaeus. Format: cell-based. Put shortly:
as §2

The test system of data set [7] is Plasmodium vinckei petteri. The experiment in a line: Antiplasmodial activity against Plasmodium vinckei petteri infected in ip dosed CD mouse assessed as suppression of parasitemia measured on day 5 post-infection by Giemsa staining. The format is functional. As to conditions: 120 h. Put shortly: as §3
Data set [8] concerns Plasmodium vinckei petteri. The experiment in a line: Antiplasmodial activity against Plasmodium vinckei petteri infected in po dosed CD mouse assessed as extended mean survival time at 1 mg/kg/day, po for 4 days measured upto day 21 post-infection. Format: functional. Put shortly: as §1
The subject of data set [9] is Plasmodium vinckei petteri. Briefly: Antiplasmodial activity against Plasmodium vinckei petteri infected in CD mouse assessed as suppression of parasitemia at 1 mg/kg/day, ip measured on day 5 post-infection by Giemsa staining. Format: functional. As to conditions: 120 h, route intraperitoneal. Summed up: as §3
Data set [10] has as its system Plasmodium vinckei petteri. Briefly: Antiplasmodial activity against Plasmodium vinckei petteri infected in po dosed CD mouse assessed as extended mean survival time at 20 mg/kg/day, po for 4 days. The format is functional. Summed up:
as §1

Data set [11] deals with Plasmodium vinckei petteri. The experiment in a line: Antiplasmodial activity against Plasmodium vinckei petteri infected in po dosed CD mouse assessed as mean survival time at 5 mg/kg/day, ip for 4 days measured upto day 21 post-infection. The format is functional. Summed up:
as §1

For data set [12], the system named is Plasmodium vinckei petteri. Briefly: Antiplasmodial activity against Plasmodium vinckei petteri infected in CD mouse assessed as suppression of parasitemia at 5 mg/kg/day, ip measured on day 5 post-infection by Giemsa staining. The format is functional. As to conditions: 120 h, route intraperitoneal. Put shortly:
as §3

Data set [13] concerns Plasmodium vinckei petteri. The experiment in a line: Antiplasmodial activity against Plasmodium vinckei petteri infected in CD mouse assessed as suppression of parasitemia at 20 mg/kg/day, po measured on day 5 post-infection by Giemsa staining. The format is functional. Conditions: 120 h. Put shortly: as §3
Data set [14] deals with Plasmodium vinckei petteri. Briefly: Antiplasmodial activity against Plasmodium vinckei petteri infected in po dosed CD mouse assessed as suppression of parasitemia measured on day 5 post-infection by Giemsa staining. The format is functional. As to conditions: 120 h. Summed up: as §3
The subject of data set [15] is Plasmodium vinckei petteri. Briefly: Antiplasmodial activity against Plasmodium vinckei petteri infected in po dosed CD mouse assessed as mean survival time at 1 mg/kg/day, ip for 4 days measured upto day 21 post-infection. Format: functional. Summed up:
as §1

Data set [16] concerns Plasmodium vinckei petteri. Briefly: Antiplasmodial activity against Plasmodium vinckei petteri infected in po dosed CD mouse assessed as mean survival time at 0.5 mg/kg/day, ip for 4 days measured upto day 21 post-infection. The format is functional. Put shortly:
as §1

Data set [17] concerns Plasmodium vinckei petteri. Briefly: Antiplasmodial activity against Plasmodium vinckei petteri infected in CD mouse assessed as suppression of parasitemia at 0.5 mg/kg/day, ip measured on day 5 post-infection by Giemsa staining. The format is functional. As to conditions: 120 h, route intraperitoneal. Put shortly:
as §3

Data set [18] has as its system Plasmodium vinckei petteri. Briefly: Antiplasmodial activity against Plasmodium vinckei petteri infected in CD mouse assessed as suppression of parasitemia at 10 mg/kg/day, po measured on day 5 post-infection by Giemsa staining. The format is functional. As to conditions: 120 h. Put shortly:
as §3

For data set [19], the system named is Plasmodium vinckei petteri. Briefly: Antiplasmodial activity against Plasmodium vinckei petteri infected in po dosed CD mouse assessed as extended mean survival time at 5 mg/kg/day, ip for 4 days. Format: functional. Put shortly:
as §1

The test system of data set [20] is Plasmodium vinckei petteri. Briefly: Antiplasmodial activity against Plasmodium vinckei petteri infected in po dosed CD mouse assessed as mean survival time at 10 mg/kg/day, po for 4 days measured upto day 21 post-infection. The format is functional. Summed up:
as §1

The subject of the next data set is THP-1. The experiment in a line: Cytotoxicity against human THP1 cells assessed as incorporation of [3H]hypoxanthine after 48 hrs. Format: cell-based. As to conditions: thp-1, 48 h. Put shortly:
as §2

Data set [21] has as its system Plasmodium vinckei petteri. The experiment in a line: Antiplasmodial activity against Plasmodium vinckei petteri infected in CD mouse assessed as suppression of parasitemia at 10 mg/kg/day, ip measured on day 5 post-infection by Giemsa staining. Format: functional. Conditions: 120 h, route intraperitoneal. Put shortly: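 Four-day suppressive test in female CD mice (20 ± 2 g) infected on day 0 with P. vinckei petteri-infected red blood cells in RPMI. Groups of five treated i.p. once daily, days 0–3; DMSO-only mice were the i.p. control. Parasitemia was counted on Giemsa-stained tail-blood smears (at least 5,000 erythrocytes). Inhibition % = (control − treated parasitemia)/control × 100.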

For data set [22], the system named is Plasmodium vinckei petteri. Briefly: Antiplasmodial activity against Plasmodium vinckei petteri infected in po dosed CD mouse assessed as mean survival time at 10 mg/kg/day, ip for 4 days measured upto day 21 post-infection. Format: functional. Summed up: as §1
Data set [23] relates to Plasmodium vinckei petteri. The experiment in a line: Antiplasmodial activity against Plasmodium vinckei petteri infected in po dosed CD mouse assessed as extended mean survival time at 10 mg/kg/day, ip for 4 days. The format is functional. Put shortly: as §1
A further data set relates to Plasmodium yoelii yoelii. Briefly: Antiplasmodial activity against Plasmodium yoelii yoelii infected in po dosed rodents. Format: functional.
The next data set relates to Plasmodium berghei. Briefly: Antiplasmodial activity against Plasmodium berghei infected in ip dosed mouse. The format is functional.
Data set [24] has as its system Plasmodium falciparum. Briefly: Antiplasmodial activity against Plasmodium falciparum FcB1/Columbia assessed as suppression of parasitemia after 4 hrs by Giemsa staining. The format is functional, organism-based. Put shortly:
(§4)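 Asexual blood-stage P. falciparum growth inhibition, run by a modified Desjardins method. Parasites were grown by a modified Trager–Jensen culture and synchronized by magnetic enrichment plus 5% D-sorbitol lysis. F32 is chloroquine-sensitive; FcB1 and W2 are chloroquine-resistant. IC50 is the mean ± SEM of at least three independent experiments.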

Data set [25] deals with Plasmodium falciparum. Briefly: Antiplasmodial activity against Plasmodium falciparum W2 assessed as suppression of parasitemia after 4 hrs by Giemsa staining. As to conditions: W2, 4 h. Format: functional, organism-based. Summed up: as §4
Data set [26] relates to Plasmodium falciparum. Briefly: Antiplasmodial activity against Plasmodium falciparum F32 assessed as suppression of parasitemia after 4 hrs by Giemsa staining. The format is functional, organism-based. As to conditions: F32, 4 h. Summed up:
as §4

As to `CC[C@H](C)C(=O)O[C@@H]1[C@H]2C(C)=CC(=O)[C@@H](O)[C@]2(C)[C@H]2[C@@H](O)[C@H](O)[C@@]3(C)OC[C@@]24[C@@H]1OC(=O)[C@H](OC(=O)[C@@H](C)CC)[C@@H]34` [SIMALIKALACTONE E], the MST in [1] was 15.01 days; in [2], 93.89 days; in data set [3] it was 41.07 days; in data set [6], 11 days; in [8], 13.61 days; in data set [10], 16.41 days. Also, the MST in [11] is 11.4 days; in [15], 18.6 days; in [16] it was 16.4 days; in data set [19], 20.57 days; in data set [20], 12.4 days. Also, the values for the Activity in the data set on MCF7, with Vero and with THP-1 were 47 nM, 6.574 µM and 33 nM, respectively. For the same compound, in the data set with Plasmodium falciparum [4], the IC50 turned out to be 1.12 µM. In addition, the figures for the inhibition in vivo at 1 mg/kg/day in data set [5] and in data set [9] were 55% and 98%, respectively. In addition, the values for the ED50 in data set [7], in [14] and in data set [15] (Plasmodium vinckei) were 0.5 mg/kg/day, 1 mg/kg/day and 3 mg/kg/day, respectively. The inhibition in vivo at 5 mg/kg/day in data set [12] worked out at 100%. Also, the inhibition in vivo at 20 mg/kg/day in data set [13] came to 100%. Moreover, the inhibition in vivo at 0.5 mg/kg/day in data set [17] is 59%. In addition, in [18], the inhibition in vivo at 10 mg/kg/day was determined as 95%.
In the case of `CCN(CC)CCCC(C)Nc1ccnc2cc(Cl)ccc12` (stereo not drawn) [CHLOROQUINE], the Activity in the data set with MCF7 is greater than 500 nM; with Vero, greater than 0.5 µM; in the data set on THP-1, greater than 500 nM. Besides, in [21], the inhibition in vivo at 10 mg/kg/day came out at 100%. Also, the MST in [22] stood at 19.2 days; in data set [23] it was 43.87 days; in data set [11] it was 12.8 days. Further, in data set [9], the inhibition in vivo at 1 mg/kg/day is no more than 0%. Moreover, the inhibition in vivo at 5 mg/kg/day in data set [12] is 100%.
Turning to `CC[C@@H](C)C(=O)O[C@H]1C(=O)O[C@@H]2C[C@H]3C(C)=CC(=O)[C@@H](O)[C@]3(C)[C@H]3[C@@H](O)[C@H](O)[C@]4(C)OC[C@]32[C@@H]14` [SIMALIKALACTONE D], the results for the ED50 in the data set on Plasmodium yoelii yoelii and in the data set on Plasmodium berghei were 3.7 mg/kg/day and 0.2 mg/kg/day, respectively. Also, the Activity is less than 20 nM with MCF7, 0.058 µM with Vero and less than 2 nM with THP-1.
With `COc1cc(NC(C)CCCN)c2ncccc2c1` (stereo not drawn) [PRIMAQUINE], the IC50 in the data set with Plasmodium falciparum [24] was 8.9 µM; with Plasmodium falciparum [25], 7.14 µM; in the data set on Plasmodium falciparum [4], 8.9 µM; with Plasmodium falciparum [26], 6.17 µM. Further, the Activity with Vero was determined as 340 µM.

The IC50 is the midpoint of a concentration-inhibition curve. One may read the inhibition in vivo as how much of the control response was suppressed. In general, ED50 refers to the dose that gives a 50% effect, or the effect in half of the subjects.
